ChEMBL document CHEMBL1144714, “Reaction of rosmarinic acid with nitrite ions in acidic conditions: discovery of nitro- and dinitrorosmarinic acids as new anti-HIV-1 agents” (J Med Chem, 2008)

Experiments:
[1] = system: Human immunodeficiency virus 1; assay: Antiviral activity against HIV1 3B infected in human MT4 cells assessed as reduction of virus-induced cytopathogenicity by MTT assay; type: functional, organism-based; conditions: Human immunodeficiency virus 1, 3B
How it was run: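 MT-4 lymphocytes infected with 100–300 CCID50 of HIV-1 IIIB stock (CCID50 titrated on MT-4 cells), in the presence of 5-fold serial compound dilutions. Protection against virus-induced cytopathic effect read by MTT reduction to formazan, measured spectrophotometrically. EC50 = concentration giving 50% protection against CPE.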

[2] = Cytotoxicity against human MT4 cells by MTT method; type: cell-based
How it was run: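 Uninfected MT-4 lymphocytes run in parallel with the antiviral assay, with 5-fold serial compound dilutions. Viability read by MTT reduction to formazan, measured spectrophotometrically. CC50 = concentration reducing MT-4 viability by 50%.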

[3] = target: T1, Human immunodeficiency virus type 1 integrase (Human immunodeficiency virus 1, UniProt Q7ZJM1); assay: Inhibition of HIV1 integrase using labelled oligonucleotide substrate in presence of bovine serum albumin by ELISA
T1 sequence (Q7ZJM1 whole entry): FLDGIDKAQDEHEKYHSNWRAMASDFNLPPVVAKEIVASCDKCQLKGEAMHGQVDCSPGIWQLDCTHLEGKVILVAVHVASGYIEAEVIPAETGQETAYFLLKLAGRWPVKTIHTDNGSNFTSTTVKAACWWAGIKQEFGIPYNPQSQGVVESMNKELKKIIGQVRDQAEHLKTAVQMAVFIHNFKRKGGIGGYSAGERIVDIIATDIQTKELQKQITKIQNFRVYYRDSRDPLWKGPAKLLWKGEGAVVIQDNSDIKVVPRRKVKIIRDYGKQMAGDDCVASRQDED

[4] = target: Human immunodeficiency virus type 1 reverse transcriptase (Human immunodeficiency virus 1, UniProt Q72547); assay: Inhibition of HIV1 reverse transcriptase
[5] = Selectivity index, ratio of CC50 for human MT4 cells to EC50 for HIV1 3B; type: functional
How it was run: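 Ratio CC50/EC50 from parallel MT-4/MTT assays. CC50 comes from uninfected MT-4 cells and EC50 from MT-4 cells infected with 100–300 CCID50 of HIV-1 IIIB. Both assays used 5-fold serial dilutions.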

[6] = target: T1, Human immunodeficiency virus type 1 integrase; assay: Inhibition of HIV1 integrase 3'-processing activity using labelled oligonucleotide substrate by ELISA
[7] = target: T1, Human immunodeficiency virus type 1 integrase; assay: Inhibition of HIV1 integrase strand transfer activity using labelled oligonucleotide substrate by ELISA
[8] = target: T1, Human immunodeficiency virus type 1 integrase; assay: Inhibition of HIV1 integrase using labelled oligonucleotide substrate by ELISA
Albumin = Albumin (Bos taurus, UniProt P02769); assay: Binding affinity to BSA by fluorescence quenching assay; type: ADME; conditions: cattle, isolated protein
Sequence of Albumin (P02769 whole entry): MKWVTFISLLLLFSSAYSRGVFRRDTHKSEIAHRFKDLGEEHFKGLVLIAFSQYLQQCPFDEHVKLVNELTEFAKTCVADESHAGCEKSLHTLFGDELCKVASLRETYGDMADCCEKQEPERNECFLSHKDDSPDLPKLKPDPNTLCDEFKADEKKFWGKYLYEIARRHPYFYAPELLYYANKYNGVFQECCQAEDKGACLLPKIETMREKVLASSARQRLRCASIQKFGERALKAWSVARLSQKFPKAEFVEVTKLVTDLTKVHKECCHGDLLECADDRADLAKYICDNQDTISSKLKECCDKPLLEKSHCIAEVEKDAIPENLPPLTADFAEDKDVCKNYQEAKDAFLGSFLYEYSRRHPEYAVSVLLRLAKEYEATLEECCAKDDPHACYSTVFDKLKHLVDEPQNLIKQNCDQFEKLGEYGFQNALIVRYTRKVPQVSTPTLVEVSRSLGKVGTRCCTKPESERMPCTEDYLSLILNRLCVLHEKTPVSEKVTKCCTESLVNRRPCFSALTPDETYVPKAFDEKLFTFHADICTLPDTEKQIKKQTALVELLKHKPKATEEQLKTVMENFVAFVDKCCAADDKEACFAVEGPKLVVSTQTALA
How it was run: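 BSA tryptophan fluorescence quenching at pH 7.4 on binding of the compound. Data fitted as Stern–Volmer plots, and the slope of the linear fit was taken as the quenching constant.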

[9] = target: T1, Human immunodeficiency virus type 1 integrase; assay: Inhibition of HIV1 integrase using labelled U5A/U5B double stranded DNA substrate

| Compound | EC50 [1] | CC50 [2] | IC50 [3] | IC50 [4] | Ratio CC50/EC50 [5] | IC50 [6] | IC50 [7] | IC50 [8] | K (Albumin) | IC50 [9] |
| --- | --- | --- | --- | --- | --- | --- | --- | --- | --- | --- |
| O=C(/C=C/c1ccc(O)c(O)c1)O[C@H](Cc1ccc(O)c(O)c1)C(=O)O [ROSMARINIC ACID] | > 55 µM | 55 µM | 63.5 µM | 100 µM |  |  |  |  |  |  |
| O=C(NCc1ccc(F)cc1)c1nc(N2CCCCS2(=O)=O)c2cccnc2c1O |  | 2.2 µM |  |  | 457 |  |  |  |  |  |
| O=C(/C=C/c1cc(O)c(O)cc1[N+](=O)[O-])O[C@H](Cc1cc(O)c(O)cc1[N+](=O)[O-])C(=O)O | 12 µM | 45.5 µM | 20.8 µM |  | 3.8 | 52.2 µM | 0.07 µM | 0.15 µM | 3300 10^3/M | 0.03 µM |
| O=C(/C=C/c1ccc(O)c(O)c1)O[C@H](Cc1cc(O)c(O)cc1[N+](=O)[O-])C(=O)O | 39 µM | 160 µM | 54.7 µM |  | 4 | > 247 µM | 3.7 µM | 1.4 µM | 17460 10^3/M | 0.026 µM |
